Measurements: ChEMBL document CHEMBL1828627, “High-throughput-screening-based identification and structure-activity relationship characterization defined (S)-2-(1-aminoisobutyl)-1-(3-chlorobenzyl)benzimidazole as a highly antimycotic agent nontoxic to cell lines” (J Med Chem, 2011)
The source made the active and inactive calls.

Key:
Candida albicans [1] = assay: Antifungal activity against Candida albicans SC5314 infected in HeLa cells at 20 uM after 5 days by fluorescein diacetate assay; format: functional, organism-based
Procedure, shortened: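 Primary HTS: HeLa cells co-incubated with C. albicans plus a single compound at ~20 μM for 5 days. Viability checked microscopically at 18 h and quantified at day 5 by fluorescein diacetate fluorescence. Wells also scanned visually for yeast growth. Hit criterion: >40% signal relative to the uninfected untreated HeLa (~100%) and infected untreated HeLa (~0%) controls.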

Candida albicans [2] = assay: Antifungal activity against Candida albicans SC5314 infected in HeLa cells after 5 days by fluorescein diacetate assay; format: functional, organism-based
Procedure, shortened: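 HeLa cells co-incubated with C. albicans and compound for 5 days. Dose–response from resynthesized compounds. Host-cell viability checked microscopically at 18 h, then quantified at day 5 by fluorescein diacetate conversion to a fluorophore by live cells. Wells also inspected visually for yeast growth. Controls: untreated uninfected HeLa (~100%) and untreated infected HeLa (~0%). IC50 derived from infected cells; CC50 as half-maximal cytotoxic concentration.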

[3] = Cytotoxicity against human HeLa cells assessed as cell viability after 5 days by fluorescein diacetate assay; format: cell-based
[4] = Selectivity index of CC50 for human HeLa cells to IC50 for Candida albicans SC5314 infected in HeLa cells
Procedure, shortened: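 Selectivity index calculated as CC50/IC50. CC50 is the half-maximal cytotoxic concentration in HeLa cells; IC50 is the half-maximal antimycotic concentration in the C. albicans–infected HeLa assay. Both come from 5-day fluorescein diacetate viability readouts.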

Row | SMILES | inhibition (Candida albicans [1]) | further results
1 | CCC[C@H](N)c1nc2cc(Cl)c(Cl)cc2n1Cc1cccc(F)c1 | inactive | 
2 | CC(C)[C@H](N)c1nc2cc(C(F)(F)F)ccc2n1Cc1cccc(F)c1 | inactive | 
3 | CCC[C@H](N)c1nc2cc(C(F)(F)F)ccc2n1Cc1cccc(F)c1 | inactive | 
4 | CCC[C@H](N)c1nc2cc(C(F)(F)F)ccc2n1Cc1cccc(Cl)c1 | inactive | 
5 | CCC[C@H](N)c1nc2ccccc2n1Cc1cccc(Cl)c1 | inactive | 
6 | CC(C)(N)c1nc2ccccc2n1Cc1cccc(F)c1 | inactive | 
7 | Cc1cccc(Cn2c([C@@H](N)CC(C)C)nc3ccccc32)c1 | inactive | 
8 | C[C@H](N)c1nc2cc(C(F)(F)F)ccc2n1Cc1cccc(Cl)c1 | inactive | 
9 | COc1cccc(Cn2c([C@H](C)N)nc3cc(Cl)c(Cl)cc32)c1 | inactive | 
10 | CCC[C@H](N)c1nc2cc(C(F)(F)F)ccc2n1Cc1ccc(Cl)cc1 | inactive | 
11 | CC(C)[C@H](N)c1nc2cc(C(F)(F)F)ccc2n1Cc1cccc(Cl)c1 | inactive | 
12 | Cc1cccc(Cn2c([C@H](C)N)nc3cc(C(F)(F)F)ccc32)c1 | inactive | 
13 | CCC[C@H](N)c1nc2ccccc2n1Cc1cccc(OC)c1 | inactive | 
14 | CC(C)[C@H](N)c1nc2ccccc2n1Cc1ccc(Cl)cc1 | inactive | 
15 | CC(C)(N)c1nc2cc(Cl)c(Cl)cc2n1Cc1cccc(Cl)c1 | inactive | 
16 | CC(C)C[C@H](N)c1nc2cc(Cl)c(Cl)cc2n1Cc1cccc(F)c1 | inactive | 
17 | C[C@H](N)c1nc2cc(Cl)c(Cl)cc2n1Cc1ccc(Cl)cc1 | inactive | 
18 | CC(C)(N)c1nc2cc(Cl)c(Cl)cc2n1Cc1ccc(Cl)cc1 | inactive | 
19 | C[C@H](N)c1nc2cc(Cl)c(Cl)cc2n1Cc1cccc(F)c1 | inactive | 
20 | COc1cccc(Cn2c(C(C)(C)N)nc3cc(C(F)(F)F)ccc32)c1 | inactive | 
21 | CC(C)(N)c1nc2ccccc2n1Cc1ccc(Cl)cc1 | inactive | IC50 (Candida albicans [2]; Candida albicans, SC5314, HeLa, 120 h, read-out: IC50): 5 µM; CC50 at 120 h [3]: 50 µM; Ratio CC50/IC50 [4]: 10
22 | COc1cccc(Cn2c([C@@H](N)CC(C)C)nc3cc(C(F)(F)F)ccc32)c1 | inactive | 
23 | CCC(C)[C@H](N)c1nc2cc(C(F)(F)F)ccc2n1Cc1ccc(Cl)cc1 (stereo partly drawn) | inactive | 
24 | CC(=O)N[C@H](c1nc2ccccc2n1Cc1cccc(Cl)c1)C(C)C |  | IC50 (Candida albicans [2]; hela): Not Active
25 | CC(C)(N)c1nc2cc(C(F)(F)F)ccc2n1Cc1ccc(Cl)cc1 | inactive | 
